The results in this text go back to ChEMBL document CHEMBL1134666, “Design, synthesis, and biological evaluation of novel nucleoside and nucleotide analogues as agents against DNA viruses and/or retroviruses” (J Med Chem, 2001).

Where only a bound is given, the exact number is not on record here.

Substrate in series [1]: Nc1ncnc2c1ncn2COCCO
The conditions noted are these: herpes simplex virus.

Substrate in series [2]: Nc1ncnc2c1ncn2[C@@H]1O[C@H](CO)[C@@H](O)[C@@H]1O
The conditions noted are these: herpes simplex virus.

Substrate in series [3]: Nc1ncnc2ncn(COCCO)c12
The conditions noted are these: herpes simplex virus.

Substrate in series [4]: Nc1nc(O)c2c(ncn2COCCO)n1
The conditions noted are these: herpes simplex virus.

Substrate in series [5]: Nc1nc2c(ncn2COCCO)c(=O)[nH]1
The settings on record: Chlorocebus sabaeus; Vero.

Substrate in series [6]: Nc1nc(O)c2c(ncn2COCCO)n1
The settings on record: Chlorocebus sabaeus; Vero.

Substrate in series [7]: Nc1ncnc2ncn(COCCO)c12
The series can be described thus: (§1) Michaelis rate constant is determined by the Lineweaver and Burk method against adenosine deaminase. The gist of the method:
(§2)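 Reaction velocity measured as µmol/min per mg enzyme across substrate concentrations.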

Substrate in series [8]: Nc1ncnc2c1ncn2[C@@H]1O[C@H](COP(=O)(O)O)[C@@H](OP(=O)(O)COCCn2cnc3ncnc(N)c32)[C@H]1O
The description is as §1. The gist of the method:
as §2

Substrate in series [9]: COC1=C(OC)/C(=C/COP(=O)(O)OC[C@H]2O[C@@H](n3cnc4c(N)ncnc43)[C@H](O)[C@@H]2OP(=O)(O)COCCn2cnc3ncnc(N)c32)OC1=O
Described as §1. The method, boiled down: as §2

Substrate in series [10]: Nc1ncnc2ncn(CCOCP(=O)(O)O)c12
Described as §1. The gist of the method: as §2

Substrate in series [11]: COC1=C(OC)/C(=C/COP(=O)(O)COCCn2cnc3c(N)ncnc32)OC1=O
The series is described as §1. The method, boiled down:
as §2

Substrate in series [12]: Nc1ncnc2c1ncn2[C@@H]1O[C@H](COP(=O)(O)O)[C@@H](OP(=O)(O)COCCn2cnc3ncnc(N)c32)[C@H]1O
The series can be described thus: (§3) Michaelis rate constant is determined by the Lineweaver and Burk method against PRPP synthetase. The gist of the method: (§4)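 PRPP synthetase reaction in 10.0 mM potassium phosphate buffer (pH 8.0) with 5.0 mM MgCl₂, 2.5 mM PRPP, 0.04 unit enzyme and AMP or test nucleotide. Reactions ran linearly and were stopped with MeOH after 4 h. Diphosphate or ATP formation was analysed by anion-exchange HPLC. Inhibition was measured at different AMP concentrations plus inhibitor, with 0.002 unit enzyme, 37 °C, 15 min, ATP formation followed by HPLC.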

Substrate in series [13]: Nc1ncnc2ncn(CCOCP(=O)(O)O)c12
The series is described as §3. The method, boiled down: as §4

B1: Thymidine kinase, cytosolic (Homo sapiens), P04183 (protein)
chain: MSCINLPTVLPGSPSKTRGQIQVILGPMFSGKSTELMRRVRRFQIAQYKCLVIKYAKDTRYSSSFCTHDRNTMEALPACLLRDVAQEALGVAVIGIDEGQFFPDIVEFCEAMANAGKTVIVAALDGTFQRKPFGAILNLVPLAESVVKLTAVCMECFREAAYTKRLGTEKEVEVIGGADKYHSVCRLCYFKKASGQPAGPDNKENCPVPGKPGEAVAARKLFAPQQILQCSPAN
By Km is commonly meant the concentration of substrate that gives half-maximal velocity. As for B1, the Km stood at 2 µM in [1]; 1.5 µM in series [2]; 30 µM in [3]; 12.8 µM in series [4]; 2.2 µM in [5]; 18.3 µM in [6].

B2: Adenosine deaminase (Bos taurus), P56658 (protein)
chain: MAQTPAFNKPKVELHVHLDGAIKPETILYYGRKRGIALPADTPEELQNIIGMDKPLSLPEFLAKFDYYMPAIAGCREAVKRIAYEFVEMKAKDGVVYVEVRYSPHLLANSKVEPIPWNQAEGDLTPDEVVSLVNQGLQEGERDFGVKVRSILCCMRHQPSWSSEVVELCKKYREQTVVAIDLAGDETIEGSSLFPGHVKAYAEAVKSGVHRTVHAGEVGSANVVKEAVDTLKTERLGHGYHTLEDATLYNRLRQENMHFEVCPWSSYLTGAWKPDTEHPVVRFKNDQVNYSLNTDDPLIFKSTLDTDYQMTKNEMGFTEEEFKRLNINAAKSSFLPEDEKKELLDLLYKAYGMPSPASAEQCL
As for B2, the Km in series [7] was 200 µM; in series [8], 160 µM; in series [9], 640 µM; in [10], more than 800 µM; in [11], more than 800 µM.

B3: Phosphoribosyl pyrophosphate synthase-associated protein 2 (Homo sapiens), O60256 (protein)
chain: MFCVTPPELETKMNITKGGLVLFSANSNSSCMELSKKIAERLGVEMGKVQVYQEPNRETRVQIQESVRGKDVFIIQTVSKDVNTTIMELLIMVYACKTSCAKSIIGVIPYFPYSKQCKMRKRGSIVSKLLASMMCKAGLTHLITMDLHQKEIQGFFNIPVDNLRASPFLLQYIQEEIPDYRNAVIVAKSPASAKRAQSFAERLRLGIAVIHGEAQDAESDLVDGRHSPPMVRSVAAIHPSLEIPMLIPKEKPPITVVGDVGGRIAIIVDDIIDDVDSFLAAAETLKERGAYKIFVMATHGLLSSDAPRRIEESAIDEVVVTNTIPHEVQKLQCPKIKTVDISMILSEAIRRIHNGESMSYLFRNIGLDD
Regarding B3, the Km was 570 µM in [12] and 4800 µM in series [13].
